From PubChem BioAssay
Rows were chosen to be rich in hits. Some 5.7% of all compounds tested hit in one or more screens of this group.
Beta apoptosis – blocks beta cell apoptosis. INS-1E cytokine-induced death, ATP luminescence, 48 h; percent of positive-control rescue, neutral wells zero. protection from apoptosis, % (test concentration not listed). actives 0.8% (n = 300,000). AID 435005;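 active = Every replicate reaches about 75%, or at least half do and their mean reaches it too, limit read from the data; inconclusive = At least half of replicates reach the limit but their mean does not; inactive = Under half of replicates reach the limit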;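 also: 0% = cytokine-treated negative control wells and 100% = positive control rescue; higher means more ATP so stronger rescue from cytokine killing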
SKKanGAS inh – blocks kanamycin growth of S. pyogenes SKKanGAS strain | BacTiter-Glo, 6 h | inhibition, % at 7.5 µM | actives 1.3% (n = 300,000);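 active = mean replicate score, as percent of positive control median, at least 50; inconclusive = mean below 50 but one replicate at or above 50; inactive = mean and every replicate below 50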;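 also: strain carries kanamycin resistance gene driven by streptokinase promoter and grows in 40 µg/ml kanamycin; loss of luminescence reflects streptokinase promoter inhibition or plain growth inhibition; 0% = median of DMSO wells and 100% = positive control at its reference dose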
T cruzi inh – blocks replication of Trypanosoma cruzi | T. cruzi beta-gal in NIH3T3, luminescence, 90 h | inhibition, % (no concentration beside the values) | actives 1.4% (n = 300,000) | AID 1885;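 active = mean inhibition across valid replicates above about 55%, limit read from the data; inconclusive = mean below that limit but half or more replicates reach it; inactive = mean below it, under half of replicates reach it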;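 also: signal also drops with host cell toxicity which is not excluded here; 0% = plate median of DMSO wells and 100% = zero luminescence signal; higher percent means less beta-gal luminescence so fewer parasites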
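Material: NIH/3T3 host cells with β-galactosidase reporter T. cruzi; Input: 5,000 host fibroblasts per well; Medium: DMEM, 2% fetal bovine serum; Compound: 50 nL DMSO compound solution per well; Schedule: 3 h host attachment, then at least 90 h co-culture; Detection: luminescent β-galactosidase signal after 60 min lysis.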
Calb FLC – C. albicans growth modulation with fluconazole; C. albicans CaCi-2 (fluconazole-resistant clinical isolate) + fluconazole, Alamar Blue growth, 48 h; growth inhibition, % (concentration not given with the values); actives 0.57% (n = 300,000);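 active = growth inhibition above about 58% in most replicates, limit read from the data, passing the limit was not always enough; inconclusive = exactly half the replicates above a set limit; inactive = most replicates below a set limit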;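 also: all wells also contain fluconazole at 8 µg/ml as a sub-toxic cotreatment; 0% = median of DMSO wells and 100% = median of geldanamycin control wells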
CSC inhib – cancer stem cell inhibition. cancer stem cell-like cells viability, luminescence. AID 2717. inhibition, % at 7.5 µM. actives 1.1% (n = 300,000); in the data active = inhibition above about 75%; inconclusive = no clear call, values can overlap the other calls; tested in HMLE shEcad cells
Mdm2 MdmX PPI – inhibitors of human Mdm2/MdmX interaction; O15151+Q00987; SaOS-2 split-luciferase Mdm2/MdmX complementation, luminescence; actives 3% (n = 330,000); AID 485346; inhibition, % at 8 µM;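 active = inhibition of at least 50% at 8 µM in the primary screen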
An asterisk follows results filed as active; ? = inconclusive; / = no result shown.

SMILES	Beta apoptosis	SKKanGAS inh	T cruzi inh	Calb FLC	CSC inhib	Mdm2 MdmX PPI
CC(C)CCNC(=O)c1sc2ccc(S(=O)(=O)N3CCCCC3)cc2c1N	2	-1	-13	8	/	43
N#C/C(=C\c1ccccc1[N+](=O)[O-])c1nc(C2CC2)cs1	-11	-1	10	0	3	-20
COc1cc(OC)cc(C(=O)Nc2nc(CC(=O)NCc3ccccc3OC)cs2)c1	7	62*	-10	-4	/	23
O=C(Nc1nc2cc3c(cc2s1)OCO3)C1CC1	19	-11	56*	6	2	-30
O=C(c1cccc(N2C(=O)C3CC=CCC3C2=O)c1)N1CCCc2ccccc21 (configuration not stated)	4	-1	-3	-14	-11	-26
CCCn1c(CCc2ccccc2)n[nH]c1=S	33	0	2	-4	-13	27
CCCCn1c(N)c(N(C)C(=O)C2CC(=O)N(Cc3ccco3)C2)c(=O)[nH]c1=O (configuration not stated)	0	/	/	/	-14	-12
CC1CCN(S(=O)(=O)c2ccc(C(=O)OC(C)C(=O)N(C)C3CCCCC3)cc2)CC1 (configuration not stated)	-1	-4	-2	-2	5	11
FC(F)(F)c1cc(CCN2C(=S)NC[C@@H]2Cc2ccccc2)cc(C(F)(F)F)c1	1	16	9	-9	65	-18
COc1ccc(N(C(=O)CCl)C(C(=O)NCCc2ccccc2)c2cccs2)cc1 (configuration not stated)	-4	-5	12	4	111*	/
CCCCN(CC)CCNC(=O)c1nn(-c2ccc(OC)cc2)c(=O)c2c1c1ccccc1n2C	-1	8	57*	-9	-9	38
CN1CCN(c2ccccc2NC(=O)c2ccc(N3CCCCC3)c([N+](=O)[O-])c2)CC1	-1	1	6	-9	/	-3
Nc1nc(-c2ccccc2)c(N=Nc2cccc3ccccc23)s1	16	57*	27	14	56	26
CCOc1ccccc1NC(=O)COC(=O)CSc1ccc(Cl)cc1	2	6	-21	39	-8	-3
Cc1ccc(-c2noc(CSc3nnc(-c4ccncc4)n3-c3ccc(C)cc3)n2)cc1	-14	-16	?	6	21	26
CCC(C(=O)Nc1ccc(S(=O)(=O)N(C)C2CCN(C)CC2)cc1)c1ccccc1 (configuration not stated)	-2	/	/	/	/	12
O=C(Nc1ccccc1Cl)c1ccc([N+](=O)[O-])o1	-7	34	5	100*	29	23
Cc1ccc(NC(=S)NC(=O)c2ccc(-c3ccc(Cl)cc3)o2)c(O)c1	3	68*	-1	?	13	7
Cc1cnc(C(=O)OC(C)C(=O)Nc2ccc3c(c2)OCCO3)cn1 (configuration not stated)	/	22	-2	-3	13	26
CCOC(=O)c1cnn(-c2ccc(NS(=O)(=O)c3ccc(Cl)cc3)cc2)c1C(F)(F)F	9	55*	-12	10	17	24
CCC1CCCCN1S(=O)(=O)c1ccc(S(=O)(=O)N(Cc2ccccn2)CC2CCCO2)cc1 (configuration not stated)	72	-6	10	1	79*	7
Cc1ccccc1N=C(NOCc1ccc(Cl)cc1Cl)c1nonc1N	5	22	?	-21	98*	49
Cn1c(O)c(/C=N/NC(=O)c2cc3ccccc3cc2O)c2ccccc21	69	104*	-4	83*	/	24
CN(CC1CCCN(CCc2cccc(C(F)(F)F)c2)C1)C(=O)c1cc2ccccc2o1 (configuration not stated)	/	1	65*	11	/	49
CCOc1ccc(CN(C)CC(=O)Nc2cccc(S(=O)(=O)N(C)c3ccccc3)c2)cc1	-1	-5	73*	14	10	5
SMILES	Beta apoptosis	SKKanGAS inh	T cruzi inh	Calb FLC	CSC inhib	Mdm2 MdmX PPI
CCOC(=O)c1sc2c(c1C)c(=O)n(Cc1ccccc1)c(=O)n2CCN(C)C	-1	7	59*	9	-7	-11
CC(=O)c1c(O)cc(O)c(C(C)=O)c1O	/	91*	26	0	-3	8
CC(C)n1c(N2CCN(C(=O)Nc3ccc(Cl)cc3)CC2)nc2ccccc21	-1	11	5	73*	-12	34
O=C(CCCn1cc([N+](=O)[O-])cn1)N1CCCCC1	-3	-6	-7	12	-1	-19
CCOc1ccccc1N(C)C(=O)c1cc2c(=O)n(CC)c3ccccc3c2s1	15	0	62*	-1	11	17
O=C(N/N=C/c1ccc(F)cc1)c1cc(-c2ccc3c(c2)OCO3)n[nH]1	16	-1	3	-6	25	1
Oc1ccc(/C=C/c2ccc3cccc(O)c3n2)cc1Br	13	89*	4	12	93*	-1
O=C(O)c1ccc2c(=O)n3c(nc2c1)/C(=C/c1ccccc1C(F)(F)F)CCCC3	-3	26	8	-11	-3	3
Cc1ccc2c3c1C1(C(=O)N3C(C)(C)CC2C)C(C#N)=C(N)Oc2cc(O)ccc21 (configuration not stated)	-7	5	-5	-1	-1	7
COc1ccc(CNCCSc2nnnn2C)c(OC)c1OC	3	2	-15	10	-12	11
Nc1n[nH]c(C2CC2)c1N=Nc1ccc(Cl)c(Cl)c1	-11	82*	-1	-10	41	12
NNC(=O)Cn1c(-c2nonc2N)nc2ccccc21	-9	2	-10	-1	10	-9
CC(C)OC(=O)CCCCCN1C(=O)CSC1=S	-6	4	56*	1	5	18
Cc1ccc(S(=O)(=O)N/N=c2\oc3ccccc3cc2C(=O)Nc2cccc(C)c2)cc1	-1	2	-7	-5	-7	-27
Cc1cc(C(=O)NNc2ccc(F)cc2F)no1	-9	-6	/	?	75*	5
CCCCCCCCOC(=O)C1=C(C)Nc2nnnn2C1c1cccs1 (configuration not stated)	2	107*	29	7	102*	41
CCN1C(=O)[C@@H]2[C@@H](c3ccc(-c4ccc(Cl)c(Cl)c4)cc3)N3CCCC[C@@]3(C(=O)OC)[C@@H]2C1=O	9	0	-11	-3	5	34
COc1ccccc1-c1nnc(NC(=O)c2ccc(S(=O)(=O)N(C)C)cc2)o1	-1	31	-11	-5	13	3
FC(F)(F)c1cc(C(F)(F)F)c2ccc(N3CCN(c4ccc(Cl)cc4)CC3)nc2n1	2	1	?	5	14	45
Cc1noc(/C=C/N(C)C)c1S(=O)(=O)N1CCCC(C(=O)NC2CCCCC2)C1 (configuration not stated)	-6	0	62*	-2	-6	19
O=C(CN1C(=O)NC2(CCCC2)C1=O)Nc1cc(Cl)ccc1Oc1ccccc1	-7	/	/	/	-7	18
